According to ChEMBL document CHEMBL5107944, “Rational design of selective inhibitors of PARP4” (RSC Med Chem, 2021):
Values belong to the compound of their own block, whether it stands above or below them.

Columns and labels:
[1] = target: T1, Protein mono-ADP-ribosyltransferase PARP11 (Homo sapiens, UniProt Q9NR21); assay: (§1) Inhibition of N-terminal His-tagged full length human PARP11 expressed in Escherichia coli BL21 (DE3) preincubated with 6-a-NAD+ for 5 to 10 mins followed by enzyme addition and measured after 60 mins using NAD+ as substrate byHRP based chemiluminescence assay
T1 sequence (Q9NR21 whole entry): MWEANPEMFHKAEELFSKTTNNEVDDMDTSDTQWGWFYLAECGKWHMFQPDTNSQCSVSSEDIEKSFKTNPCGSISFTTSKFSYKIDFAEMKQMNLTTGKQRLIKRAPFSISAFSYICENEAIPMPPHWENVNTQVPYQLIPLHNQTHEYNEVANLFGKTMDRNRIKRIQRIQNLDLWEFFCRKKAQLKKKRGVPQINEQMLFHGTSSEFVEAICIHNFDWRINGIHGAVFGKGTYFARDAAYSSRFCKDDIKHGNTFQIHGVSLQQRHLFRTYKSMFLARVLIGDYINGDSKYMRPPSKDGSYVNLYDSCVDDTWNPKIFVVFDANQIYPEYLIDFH
How it was run: (§2)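 Plate-based PASTA assay. His6-SRPK2 is captured on nickel-coated wells as the ADP-ribosylation substrate in HEPES pH 7.5 buffer with NaCl, MgCl2 and TCEP. Recombinant PARP is added at 4–400 nM (2×). Inhibitor (0–200 μM) is premixed with 200 μM 6-a-NAD+ (2×) and reacted 60 min at 30 °C. Incorporated label is click-conjugated to biotin-azide and detected with streptavidin-HRP by chemifluorescence (ex 570/em 600). IC50 is the mean of ≥3 independent assays.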

[2] = target: Poly [ADP-ribose] polymerase 2 (Homo sapiens, UniProt Q9UGN5); assay: Inhibition of N-terminal His-tagged full length human PARP2 expressed in Escherichia coli BL21 (DE3) preincubated with 6-a-NAD+ for 5 to 10 mins followed by enzyme addition and measured after 60 mins using NAD+ as substrate byHRP based chemiluminescence assay; how it was run: as §2
[3] = target: Protein mono-ADP-ribosyltransferase PARP4 (Homo sapiens, UniProt Q9UKK3); assay: as §1, with “recombinant” for “full length”, “PARP4 brct-catalytic domain (369 to 573 residues)” for “PARP11”; how it was run: as §2
[4] = target: T2, Protein mono-ADP-ribosyltransferase PARP15 (Homo sapiens, UniProt Q460N3); assay: Inhibition of N-terminal His-tagged human PARP15 catalytic domain expressed in Escherichia coli BL21 (DE3) preincubated with 6-a-NAD+ for 5 to 10 mins followed by enzyme addition and measured after 60 mins using NAD+ as substrate byHRP based chemiluminescence assay; how it was run: as §2
T2 sequence (Q460N3 whole entry): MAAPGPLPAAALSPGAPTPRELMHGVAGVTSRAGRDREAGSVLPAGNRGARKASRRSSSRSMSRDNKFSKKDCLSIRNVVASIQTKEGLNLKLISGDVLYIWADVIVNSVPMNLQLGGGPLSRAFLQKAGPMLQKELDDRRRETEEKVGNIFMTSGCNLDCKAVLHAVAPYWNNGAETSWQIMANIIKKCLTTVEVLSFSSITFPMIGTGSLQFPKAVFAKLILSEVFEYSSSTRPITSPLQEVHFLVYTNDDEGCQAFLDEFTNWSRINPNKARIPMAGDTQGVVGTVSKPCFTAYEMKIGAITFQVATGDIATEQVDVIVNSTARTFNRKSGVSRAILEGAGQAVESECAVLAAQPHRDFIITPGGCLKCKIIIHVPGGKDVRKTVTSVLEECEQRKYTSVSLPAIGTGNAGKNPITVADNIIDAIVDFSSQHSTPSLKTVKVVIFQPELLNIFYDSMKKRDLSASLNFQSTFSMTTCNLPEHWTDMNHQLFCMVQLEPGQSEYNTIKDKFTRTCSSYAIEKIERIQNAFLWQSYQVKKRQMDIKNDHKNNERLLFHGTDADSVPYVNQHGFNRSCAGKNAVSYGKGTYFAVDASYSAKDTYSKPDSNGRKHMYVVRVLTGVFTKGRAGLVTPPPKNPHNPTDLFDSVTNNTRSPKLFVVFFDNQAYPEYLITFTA

[5] = target: Poly [ADP-ribose] polymerase 1 (Homo sapiens, UniProt P09874); assay: Inhibition of N-terminal His-tagged full length human PARP1 expressed in Escherichia coli BL21 (DE3) preincubated with 6-a-NAD+ for 5 to 10 mins followed by enzyme addition and measured after 60 mins using NAD+ as substrate byHRP based chemiluminescence assay; how it was run: as §2
Poly [ADP-ribose] polymerase 1, sequence (P09874 whole entry): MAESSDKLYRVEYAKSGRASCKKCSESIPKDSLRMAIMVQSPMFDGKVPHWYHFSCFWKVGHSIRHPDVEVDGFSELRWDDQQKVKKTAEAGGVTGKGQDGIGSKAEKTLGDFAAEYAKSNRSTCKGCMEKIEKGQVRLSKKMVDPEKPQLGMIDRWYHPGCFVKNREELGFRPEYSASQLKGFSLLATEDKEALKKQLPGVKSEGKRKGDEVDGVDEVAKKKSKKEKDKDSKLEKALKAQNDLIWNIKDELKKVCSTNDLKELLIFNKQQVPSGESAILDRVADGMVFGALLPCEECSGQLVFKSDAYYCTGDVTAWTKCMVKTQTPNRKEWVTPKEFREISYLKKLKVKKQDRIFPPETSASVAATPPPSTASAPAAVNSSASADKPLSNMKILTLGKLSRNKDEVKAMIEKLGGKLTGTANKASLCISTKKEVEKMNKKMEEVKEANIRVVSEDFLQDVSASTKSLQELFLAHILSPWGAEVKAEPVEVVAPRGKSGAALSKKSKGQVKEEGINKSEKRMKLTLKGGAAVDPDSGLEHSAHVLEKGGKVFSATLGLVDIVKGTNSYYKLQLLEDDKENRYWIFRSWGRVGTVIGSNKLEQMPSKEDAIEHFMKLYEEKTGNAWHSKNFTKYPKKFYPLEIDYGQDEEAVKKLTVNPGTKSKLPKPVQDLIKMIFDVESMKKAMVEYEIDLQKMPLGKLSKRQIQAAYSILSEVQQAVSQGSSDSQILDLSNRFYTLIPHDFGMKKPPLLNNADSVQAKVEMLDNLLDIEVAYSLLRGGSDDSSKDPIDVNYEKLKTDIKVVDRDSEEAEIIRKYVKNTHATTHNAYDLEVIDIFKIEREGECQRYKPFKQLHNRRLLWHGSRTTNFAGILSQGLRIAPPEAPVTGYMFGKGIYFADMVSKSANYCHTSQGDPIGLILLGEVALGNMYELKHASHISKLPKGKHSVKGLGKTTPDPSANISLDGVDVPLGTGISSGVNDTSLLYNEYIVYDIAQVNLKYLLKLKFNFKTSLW

Protein mono-ADP-ribosyltransferase PARP4, sequence (Q9UKK3 whole entry, the tested form may be a part): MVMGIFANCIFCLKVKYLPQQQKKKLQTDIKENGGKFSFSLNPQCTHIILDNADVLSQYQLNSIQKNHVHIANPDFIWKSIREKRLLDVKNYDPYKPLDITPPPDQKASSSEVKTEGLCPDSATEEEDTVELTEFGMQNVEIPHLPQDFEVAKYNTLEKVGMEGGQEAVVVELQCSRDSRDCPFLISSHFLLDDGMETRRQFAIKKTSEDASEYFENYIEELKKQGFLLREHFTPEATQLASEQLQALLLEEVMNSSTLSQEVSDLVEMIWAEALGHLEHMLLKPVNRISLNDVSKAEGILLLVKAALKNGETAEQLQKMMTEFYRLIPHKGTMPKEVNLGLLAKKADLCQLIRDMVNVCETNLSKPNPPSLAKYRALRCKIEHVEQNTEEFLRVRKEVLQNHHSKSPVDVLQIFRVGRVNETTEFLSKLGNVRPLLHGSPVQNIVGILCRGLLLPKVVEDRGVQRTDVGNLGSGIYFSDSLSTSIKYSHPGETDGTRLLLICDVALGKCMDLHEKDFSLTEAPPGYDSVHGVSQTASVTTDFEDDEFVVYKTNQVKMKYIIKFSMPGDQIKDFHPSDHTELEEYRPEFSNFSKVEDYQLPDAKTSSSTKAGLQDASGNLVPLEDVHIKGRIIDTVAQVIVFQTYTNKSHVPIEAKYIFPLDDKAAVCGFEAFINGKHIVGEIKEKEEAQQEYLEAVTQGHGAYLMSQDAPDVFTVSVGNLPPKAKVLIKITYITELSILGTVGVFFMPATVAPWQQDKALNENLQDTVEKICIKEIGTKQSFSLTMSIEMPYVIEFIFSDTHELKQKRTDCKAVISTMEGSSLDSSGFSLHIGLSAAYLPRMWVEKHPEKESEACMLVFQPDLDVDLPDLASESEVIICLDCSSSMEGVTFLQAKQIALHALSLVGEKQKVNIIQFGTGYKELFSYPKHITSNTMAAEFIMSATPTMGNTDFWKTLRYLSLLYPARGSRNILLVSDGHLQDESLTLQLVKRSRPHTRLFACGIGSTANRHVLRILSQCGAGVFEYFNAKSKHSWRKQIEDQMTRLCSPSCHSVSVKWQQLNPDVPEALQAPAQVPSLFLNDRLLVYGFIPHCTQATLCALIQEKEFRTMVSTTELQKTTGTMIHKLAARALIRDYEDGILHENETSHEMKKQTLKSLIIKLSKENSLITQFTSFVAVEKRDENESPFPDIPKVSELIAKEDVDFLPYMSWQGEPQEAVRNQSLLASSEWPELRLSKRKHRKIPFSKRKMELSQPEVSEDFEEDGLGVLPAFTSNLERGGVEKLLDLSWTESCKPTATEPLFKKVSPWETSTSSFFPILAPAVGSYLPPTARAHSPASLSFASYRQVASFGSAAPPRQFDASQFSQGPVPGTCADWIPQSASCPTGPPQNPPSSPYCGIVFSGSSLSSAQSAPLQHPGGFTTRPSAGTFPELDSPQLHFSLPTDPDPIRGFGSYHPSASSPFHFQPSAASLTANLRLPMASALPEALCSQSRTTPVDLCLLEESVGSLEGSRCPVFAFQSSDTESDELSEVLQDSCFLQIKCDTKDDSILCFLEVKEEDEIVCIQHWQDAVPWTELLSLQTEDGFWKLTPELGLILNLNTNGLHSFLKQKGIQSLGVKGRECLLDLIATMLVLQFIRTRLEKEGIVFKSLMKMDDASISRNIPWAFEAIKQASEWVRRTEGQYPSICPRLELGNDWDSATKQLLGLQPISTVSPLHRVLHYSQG
Poly [ADP-ribose] polymerase 2, sequence (Q9UGN5 whole entry, the tested form may be a part): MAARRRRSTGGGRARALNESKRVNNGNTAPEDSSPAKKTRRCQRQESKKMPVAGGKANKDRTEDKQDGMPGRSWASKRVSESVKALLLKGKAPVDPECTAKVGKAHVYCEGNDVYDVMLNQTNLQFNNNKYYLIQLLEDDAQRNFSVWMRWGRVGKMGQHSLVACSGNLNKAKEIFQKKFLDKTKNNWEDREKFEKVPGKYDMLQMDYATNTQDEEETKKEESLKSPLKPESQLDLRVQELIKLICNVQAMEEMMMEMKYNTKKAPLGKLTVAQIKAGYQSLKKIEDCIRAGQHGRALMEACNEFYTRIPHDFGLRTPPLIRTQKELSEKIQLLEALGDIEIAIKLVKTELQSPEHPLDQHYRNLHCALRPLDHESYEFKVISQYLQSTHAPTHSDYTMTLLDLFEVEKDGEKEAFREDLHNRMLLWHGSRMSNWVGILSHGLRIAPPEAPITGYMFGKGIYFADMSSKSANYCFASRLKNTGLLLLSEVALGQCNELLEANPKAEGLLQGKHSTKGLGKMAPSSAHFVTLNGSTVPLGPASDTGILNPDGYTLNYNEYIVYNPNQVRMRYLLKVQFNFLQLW

Structure (SMILES): Cc1cccc2c(=O)[nH]c(CSc3ncccn3)nc12
- IC50 [1]: 200 nM
- IC50 [2]: 800 nM

Structure (SMILES): Cc1cc(Br)cc2c(=O)[nH]c(CSc3ccc(C(=O)O)cc3)nc12
- IC50 [3]: 1900 nM

Structure (SMILES): CC#Cc1cc(C)c2nc(CSc3ncccn3)[nH]c(=O)c2c1
- IC50 [4]: 3300 nM

Structure (SMILES): Cc1cc(I)cc2c(=O)[nH]c(CSc3ncccn3)nc12
- IC50 [3]: 2700 nM

Now from value to compound:

- IC50 [5]: 2500 nM
- IC50 [3]: 800 nM
- IC50 [2]: 2000 nM
Structure (SMILES): Cc1cc(Br)cc2c(=O)[nH]c(CSc3ncccn3)nc12

- IC50 [5]: 100 nM
- IC50 [3]: 500 nM
Structure (SMILES): Cc1cc(C)c2nc(CSc3ncccn3)[nH]c(=O)c2c1

- IC50 [3]: 800 nM
Structure (SMILES): Cc1cc(I)cc2c(=O)[nH]c(CSc3ccc(C(=O)O)cc3)nc12
